Published values of several laboratories.
Target: Discoidin domain-containing receptor 2 (DDR2, Homo sapiens, UniProt Q16832)
Residues used in one study (Q16832 22-855): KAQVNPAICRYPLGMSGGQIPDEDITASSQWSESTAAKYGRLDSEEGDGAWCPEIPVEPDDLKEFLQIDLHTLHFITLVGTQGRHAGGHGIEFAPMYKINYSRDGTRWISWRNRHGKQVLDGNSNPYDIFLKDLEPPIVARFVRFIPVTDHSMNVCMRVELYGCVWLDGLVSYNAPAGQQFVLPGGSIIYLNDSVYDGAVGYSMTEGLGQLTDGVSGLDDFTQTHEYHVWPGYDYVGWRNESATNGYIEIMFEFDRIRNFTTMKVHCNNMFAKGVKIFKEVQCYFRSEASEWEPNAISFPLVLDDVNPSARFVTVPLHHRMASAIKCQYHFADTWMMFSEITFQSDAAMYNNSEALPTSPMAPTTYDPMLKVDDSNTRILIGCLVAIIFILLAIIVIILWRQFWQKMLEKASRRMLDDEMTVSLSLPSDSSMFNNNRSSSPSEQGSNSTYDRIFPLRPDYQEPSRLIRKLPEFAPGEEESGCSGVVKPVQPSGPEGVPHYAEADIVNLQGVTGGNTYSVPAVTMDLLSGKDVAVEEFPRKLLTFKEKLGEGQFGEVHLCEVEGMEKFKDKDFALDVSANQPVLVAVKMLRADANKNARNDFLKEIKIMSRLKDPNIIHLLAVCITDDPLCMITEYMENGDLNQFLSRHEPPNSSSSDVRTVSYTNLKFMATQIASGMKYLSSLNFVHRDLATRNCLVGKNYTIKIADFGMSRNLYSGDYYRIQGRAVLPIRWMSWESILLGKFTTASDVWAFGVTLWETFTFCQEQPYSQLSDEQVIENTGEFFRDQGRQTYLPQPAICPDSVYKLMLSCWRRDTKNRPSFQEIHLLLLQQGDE

SMILES	read-out	technique	tested at	remaining binding [%]
N[C@@H]1CCN(c2nccc(-c3cnn4ncccc34)n2)C1	binding	–	1 µM	100
O=C(c1ccc(Nc2ncc(Cl)c(-c3cc4ccccc4s3)n2)cc1)N1CCC(N2CCCC2)CC1	binding	competition with immobilised ligand	1 µM	23
O=C(Nc1cccnn1)N1CCC(=Cc2cccc(Oc3ccc(C(F)(F)F)cn3)c2)CC1	cell-free assay	competition with immobilised ligand	1 µM	100
COc1cnc(Nc2cccc(S(N)(=O)=O)c2)nc1N1CCN(c2ccccc2)CC1	binding	competition with immobilised ligand	1 µM	66
COc1ncc2cc3ccccc3nc2c1C#N	cell-free assay	competition with immobilised ligand	5 µM	94
c1cnn2ncc(-c3ccnc(N4CCC45COC5)n3)c2c1	binding	–	1 µM	83
c1cncc(-c2cccc(Nc3nccc(NC4CCCCC4)n3)c2)c1	binding	competition with immobilised ligand	10 µM	86
Nc1ncc2c(n1)-c1c([nH]c3ccc(C#CC4CC4)cc13)CCCC2	binding	competition with immobilised ligand	1 µM	80
CC(=O)C1=C(C)N(c2cccc(C(F)(F)F)c2)C(=O)N[C@@H]1c1ccc(C#N)nc1	cell-free assay	competition with immobilised ligand	1 µM	87.6
O=C(c1ccc(Nc2ncc(Cl)c(-c3ccc(Cl)s3)n2)cc1)N1CCC(N2CCCC2)CC1	binding	competition with immobilised ligand	1 µM	33
CN(C)c1nccc(-c2cnn3ncccc23)n1	binding	–	1 µM	100
CC(C)CC(=O)N1CCc2nc(-c3ccc(Br)cc3)nc(N(C)Cc3ccccc3)c2C1	cell-free assay	competition with immobilised ligand	0.1 µM	97
O=C(c1ccc(Nc2nccc(-c3cc4ccccc4s3)n2)cc1)N1CCC(N2CCCC2)CC1	binding	competition with immobilised ligand	1 µM	20
CN(c1nccc(-c2cnn3ncccc23)n1)C1CC1	binding	–	1 µM	100
O=c1nc(-c2ccccn2)sc2ccccc12	cell-free assay	competition with immobilised ligand	1 µM	100
CN(CCCC(F)(F)F)c1nccc(-c2cnn3ncccc23)n1	binding	–	1 µM	96
O=C(O)c1cc(-c2ccc(C3CCNCC3)cc2)c2ccc(-c3ccc(C(F)(F)F)cc3)cc2c1	cell-free assay	competition with immobilised ligand	1 µM	100
O=C(Nc1c[nH]nc1C(=O)NC1CCNCC1)c1cc(F)cc(F)c1	binding	competition with immobilised ligand	1 µM	94
C[C@@H]1CCN(c2nccc(-c3cnn4ncccc34)n2)C1	binding	–	1 µM	66
CCCOc1ccc([C@H]2[C@H](C(=O)O)[C@@H](c3ccc4c(c3)OCO4)CN2CC(=O)Nc2c(CC)cccc2CC)cc1	cell-free assay	competition with immobilised ligand	1 µM	71
